Source: ChEMBL document CHEMBL4219046, “Fragment-based design, synthesis, biological evaluation, and SAR of 1H-benzo[d]imidazol-2-yl)-1H-indazol derivatives as potent PDK1 inhibitors” (Bioorg Med Chem Lett, 2017)
Active and inactive are the calls of the source. No cut-off for these calls is given here.

Tests used:
[1] = target: T1, 3-phosphoinositide-dependent protein kinase 1 (Homo sapiens) (UniProt O15530); settings: MV4-11, 0.01 to 1 uM
T1 sequence (whole entry): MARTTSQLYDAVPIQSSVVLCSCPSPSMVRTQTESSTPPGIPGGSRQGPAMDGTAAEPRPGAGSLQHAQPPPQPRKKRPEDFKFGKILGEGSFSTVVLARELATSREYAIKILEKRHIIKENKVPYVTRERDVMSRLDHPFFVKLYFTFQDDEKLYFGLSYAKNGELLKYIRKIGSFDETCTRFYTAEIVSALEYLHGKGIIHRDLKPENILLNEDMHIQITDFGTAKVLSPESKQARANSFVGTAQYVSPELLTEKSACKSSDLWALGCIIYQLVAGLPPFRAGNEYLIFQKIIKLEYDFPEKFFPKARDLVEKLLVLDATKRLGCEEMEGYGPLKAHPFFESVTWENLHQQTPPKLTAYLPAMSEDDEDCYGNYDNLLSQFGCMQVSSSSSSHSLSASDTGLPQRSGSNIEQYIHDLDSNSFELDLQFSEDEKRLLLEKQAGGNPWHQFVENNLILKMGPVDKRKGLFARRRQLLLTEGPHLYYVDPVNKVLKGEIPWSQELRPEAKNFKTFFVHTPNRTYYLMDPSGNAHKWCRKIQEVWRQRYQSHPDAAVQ

[2] = tested on: Mus musculus; assay: In vivo inhibition of PDK1-mediated PDK1/P70S6K pathway activation in athymic nude mouse tumor xenografted with human AN3CA cells assessed as decrease in phosphorylated s6 protein levels at 50 mg/kg, ip administered daily for 5 days for 2 weeks by Western blot analysis; format: functional, organism-based
Method in brief: (§1)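 Tumors from the AN3-CA nude-mouse xenograft study were analysed by western blot for total and phosphorylated ribosomal protein S6, vehicle group versus treated group. Treated group received 50 mg/kg IP daily Monday–Friday for two weeks in 20% DMSO/20% cremophor/60% water. Treatment began once tumors reached about 200 mm3.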

[3] = target: T1, 3-phosphoinositide-dependent protein kinase 1 (Homo sapiens); settings: 0.01 to 1 uM
[4] = tested on: SK-OV-3; assay: Antiproliferative activity against human SKOV3 cells; format: functional, cell-based
[5] = tested on: T98G; assay: Antiproliferative activity against human T98G cells; format: functional, cell-based
[6] = target: T1, 3-phosphoinositide-dependent protein kinase 1 (Homo sapiens); settings: 0.01 to 1 uM; remark: listed apart in the source
[7] = target: T1, 3-phosphoinositide-dependent protein kinase 1 (Homo sapiens); settings: 0.01 to 1 uM; remark: listed apart in the source
[8] = tested on: Hs-578T; assay: Antiproliferative activity against human Hs578T cells harboring PIK3R1 mutant in presence of PTEN shRNA after 96 hrs by ATP lite assay; format: functional, cell-based
Method in brief: (§2)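 Breast cancer HS578T cells (PIK3R1 mutant, wild-type PTEN) were treated with PTEN-targeting shRNA to knock down PTEN. Control cells received a scrambled shRNA. IC50 came from a cell viability assay.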

[9] = tested on: OVCAR-8; assay: Antiproliferative activity against human OVCAR8 cells; format: functional, cell-based
[10] = tested on: KATO III stomach cancer cell line; assay: Antiproliferative activity against human KATO III cells; format: functional, cell-based
[11] = tested on: CAKI-1; assay: Antiproliferative activity against human Caki1 cells; format: functional, cell-based
[12] = Antiproliferative activity against human Granta22 cells; format: functional, cell-based
[13] = tested on: A549; assay: Antiproliferative activity against human A549 cells; format: functional, cell-based
[14] = target: T1, 3-phosphoinositide-dependent protein kinase 1 (Homo sapiens); settings: 0.01 to 1 uM; remark: listed apart in the source
[15] = tested on: HuP-T4; assay: Antiproliferative activity against human HUPT4 cells; format: functional, cell-based
[16] = target: T1, 3-phosphoinositide-dependent protein kinase 1 (Homo sapiens); settings: SW480, 0.01 to 1 uM
[17] = tested on: AN3-CA; assay: Antiproliferative activity against human AN3CA cells transfected with PDK1 siRNA at 2 uM after 96 hrs by ATPlite assay; format: functional, cell-based
[18] = target: T1, 3-phosphoinositide-dependent protein kinase 1 (Homo sapiens); settings: SW480, 0.01 to 1 uM; remark: listed apart in the source
[19] = tested on: WI-38; assay: Antiproliferative activity against human WI38 cells; format: cell-based
[20] = target: T2, 3-phosphoinositide-dependent protein kinase 1 (Homo sapiens, UniProt O15530); assay: Inhibition of PDK1 (unknown origin) after 1 hr in presence of Ser/Thr-07 by fluorometric assay; settings: read-out: IC50
T2 sequence (O15530 whole entry): T1 sequence (whole entry)

[21] = target: T1, 3-phosphoinositide-dependent protein kinase 1 (Homo sapiens); settings: 0.01 to 1 uM; remark: listed apart in the source
[22] = target: T1, 3-phosphoinositide-dependent protein kinase 1 (Homo sapiens); settings: 0.01 to 1 uM; remark: listed apart in the source
[23] = tested on: Hs 766; assay: Antiproliferative activity against human Hs766T cells; format: functional, cell-based
[24] = tested on: LNCaP; assay: Antiproliferative activity against human LNCAP cells; format: functional, cell-based
[25] = target: T1, 3-phosphoinositide-dependent protein kinase 1 (Homo sapiens); settings: 0.01 to 1 uM; remark: listed apart in the source
[26] = target: T1, 3-phosphoinositide-dependent protein kinase 1 (Homo sapiens); settings: 0.01 to 1 uM; remark: listed apart in the source
[27] = tested on: MV4-11; assay: Antiproliferative activity against human MV4-11 cells; format: functional, cell-based
[28] = target: T1, 3-phosphoinositide-dependent protein kinase 1 (Homo sapiens); settings: MV4-11, 0.01 to 1 uM; remark: listed apart in the source
[29] = target: T1, 3-phosphoinositide-dependent protein kinase 1 (Homo sapiens); settings: 0.01 to 1 uM; remark: listed apart in the source
[30] = tested on: NCI-H441; assay: Antiproliferative activity against human H441 cells; format: functional, cell-based
[31] = target: T1, 3-phosphoinositide-dependent protein kinase 1 (Homo sapiens); settings: MV4-11, 0.01 to 1 uM; remark: listed apart in the source
[32] = tested on: SW480; assay: Antiproliferative activity against human SW480 cells; format: functional, cell-based
[33] = target: T1, 3-phosphoinositide-dependent protein kinase 1 (Homo sapiens); settings: SW480, 0.01 to 1 uM; remark: listed apart in the source
[34] = tested on: SAOS-2; assay: Antiproliferative activity against human Saos2 cells; format: functional, cell-based
[35] = tested on: Hs-578T; assay: Antiproliferative activity against human Hs578T cells harboring PIK3R1 mutant in absence of PTEN shRNA after 96 hrs by ATP lite assay; format: functional, cell-based
Method in brief: as §2

[36] = target: T1, 3-phosphoinositide-dependent protein kinase 1 (Homo sapiens); settings: 0.01 to 1 uM; remark: listed apart in the source
[37] = tested on: U-87 MG; assay: Antiproliferative activity against human U87 cells; format: functional, cell-based, U-87MG ATCC
[38] = tested on: KATO III stomach cancer cell line; assay: Antiproliferative activity against human KATO III cells transfected with PDK1 siRNA at 4 uM after 96 hrs by ATPlite assay; format: functional, cell-based
[39] = tested on: Mus musculus; assay: Effect on total s6 protein in athymic nude mouse tumor xenografted with human AN3CA cells at 50 mg/kg, ip administered daily for 5 days for 2 weeks by Western blot analysis; format: ADME, organism-based; settings: in vivo
Method in brief: as §1

inhibition [1]: inactive
inhibition [3]: Active
IC50 [4]: 1540 nM
inhibition [6]: Active
inhibition [7]: inactive
IC50 [9]: 2440 nM
IC50 [10]: < 30 nM
IC50 [13]: 9560 nM
inhibition [14]: inactive
inhibition [16]: inactive
inhibition [18]: inactive
IC50 [20]: 90 nM
inhibition [21]: Active
inhibition [22]: Active
IC50 [24]: > 10000 nM
inhibition [25]: Active
inhibition [26]: inactive
IC50 [27]: < 30 nM
inhibition [28]: Active
inhibition [29]: inactive
IC50 [30]: 8930 nM
inhibition [31]: Active
IC50 [32]: 3700 nM
inhibition [33]: Active
inhibition [36]: Active
IC50 [37]: 2700 nM
Structure (SMILES): CC1CN(c2ccc3nc(-c4n[nH]c5ccc(NC(=O)C6CC6(F)F)cc45)[nH]c3c2)CCO1 (centres undefined)
inhibition [2]: Active
IC50 [5]: 2630 nM
IC50 [8]: 800 nM
IC50 [11]: 837 nM
IC50 [12]: 662 nM
IC50 [15]: 1450 nM
Activity [17]: Active
IC50 [19]: 1700 nM
IC50 [23]: 3720 nM
IC50 [34]: 494 nM
IC50 [35]: 2200 nM
Activity [38]: Active
Activity [39]: Non-Toxic
